Test results published in ChEMBL document CHEMBL5038599, “Identification of Thiazoyl Guanidine Derivatives as Novel Antifungal Agents Inhibiting Ergosterol Biosynthesis for Treatment of Invasive Fungal Infections” (J Med Chem, 2021).
≈ marks a conversion by molar mass, not a printed value. Calls of active or inactive are those of the source. The calls are words filed in the database; no cut-off is given here.

How the values were obtained:
Aspergillus fumigatus [1] = experiment: Antifungal activity against pan-azole resistant Aspergillus fumigatus SR47013 harbouring Cyp51A Y121F mutant assessed as inhibition of fungal growth incubated for 48 hrs by broth microdilution method; conditions: SR47013, 48 h
Aspergillus fumigatus [2] = experiment: Antifungal activity against Aspergillus fumigatus ATCC 204305 assessed as inhibition of fungal growth incubated for 48 hrs by broth microdilution method; conditions: ATCC 204305, 48 h
Candida albicans = experiment: Antifungal activity against Candida albicans ATCC 90028 assessed as inhibition of fungal growth incubated for 24 hrs by broth microdilution method; assay type: functional
In short: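 Yeast cells were adjusted to about 2 × 10³ CFU/mL and broth microdilution was run for 24 h at 35 °C. Medium was YNB with 2% glucose and complete amino-acid mix, buffered to pH 7.0 with 50 mM MOPS. MIC was the lowest concentration giving >50% growth reduction versus untreated control, read by optical density at 600 nm.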

Aspergillus fumigatus [3] = experiment: Antifungal activity against Aspergillus fumigatus ATCC 204305 assessed as inhibition of fungal growth […] by broth microdilution method; assay type: functional
[4] = Metabolic stability in rat liver microsomes assessed as parent compound remaining at 0.5 uM incubated for 30 mins by LC/MS/MS analysis; assay type: ADME, Microsome; conditions: read-out: Stability
In short: (§1)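 Compound at 0.5 μM was incubated with liver microsomes at 0.5 mg protein/mL at 37 °C. Buffer was 50 mM Tris-HCl pH 7.4 with 150 mM KCl, 10 mM MgCl2 and 1 mM NADPH. Reactions were stopped at 0 and 30 min with MeCN/MeOH 1:1. Percent remaining was taken from LC/MS/MS peak area ratio, in duplicate.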

[5] = Metabolic stability in human liver microsomes assessed as parent compound remaining at 0.5 uM incubated for 30 mins by LC/MS/MS analysis; assay type: ADME, Microsome; conditions: read-out: Stability
In short: as §1

Aspergillus fumigatus [6] = experiment: Antifungal activity against Aspergillus fumigatus ATCC 204305 assessed as inhibition of fungal growth incubated for 48 hrs in presence of 50% heat-inactivated bovine serum by broth microdilution method; assay type: functional; conditions: ATCC 204305, 48 h, in the assay text read “incubated for 48 hrs” for “incubated for 24 hrs”
In short: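 Broth microdilution per CLSI M38-A2 with modifications. Conidia at about 1 × 10⁴ CFU/mL were grown for 48 h at 35 °C in YNB with 2% glucose and complete amino-acid mix, buffered to pH 7.0 with 50 mM MOPS. Medium was with or without 50% heat-inactivated bovine serum. MIC was the lowest concentration giving no visible growth.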

Aspergillus fumigatus [7] = experiment: Inhibition of Sterol methyl transferase in Aspergillus fumigatus ATCC 204305 assessed as accumulation of ergosterol at 0.5 ug/mL measured per 100 mg of mycelia by LC/MS analysis (Rvb= 144 nmol); conditions: dose 0.5 µg/ml
In short: (§2)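 Conidia at 1 × 10⁴ CFU/mL were grown 24 h at 35 °C in YNB with 2% glucose and amino-acid mix, then compound was added and cultures ran a further 24 h. Mycelia were filtered and saponified in 25% ethanolic KOH at 85 °C for 1 h. Sterols were extracted into n-hexane, dried under N₂ at 40 °C and redissolved in acetone at 200 μL per 100 mg dry mycelium. Separation used a C18 column at 40 °C with an acetonitrile gradient.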

Mus musculus [8] = experiment: In vivo antifungal activity against Aspergillus fumigatus infected in ICR mouse assessed as reduction in serum-galactomannan at 30 mg/kg, iv administered at 2 to 50 hrs post-inoculation and measured after 60 hrs by GM analysis; assay type: functional, organism-based
In short: (§3)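 Male ICR mice (5 weeks) were immunosuppressed with intraperitoneal cyclophosphamide, 150 mg/kg on day −4 and 100 mg/kg on day −1. Mice were infected intravenously with about 1.5 × 10⁵ conidia in saline. Tail-vein dosing was at 2, 16, 21, 26, 40, 45 and 50 h, in 5% DMSO/5% Cremophor EL/4% glucose or 5% glucose. Samples were taken at 60 h, five mice per group, and analysed by Dunnett's test against untreated controls.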

Aspergillus fumigatus [9] = experiment: Inhibition of Sterol methyl transferase in Aspergillus fumigatus ATCC 204305 assessed as accumulation of zymosterol at 0.5 ug/mL measured per 100 mg of mycelia by LC/MS analysis (Rvb= 0 nmol); conditions: dose 0.5 µg/ml
In short: as §2

Aspergillus fumigatus [10] = experiment: Inhibition of Sterol methyl transferase in Aspergillus fumigatus ATCC 204305 assessed as accumulation of eburicol at 0.5 ug/ml measured per 100 mg of mycelia by LC/MS analysis (Rvb= 0 nmol); conditions: dose 0.5 µg/ml
In short: as §2

Mus musculus [11] = experiment: In vivo antifungal activity against Aspergillus fumigatus infected in ICR mouse assessed as log reduction in fungal burden with 18S rRNA in kidney at 30 mg/kg, iv administered at 2 to 50 hrs post-inoculation and measured after 60 hrs by RT-qPCR analysis; assay type: functional
In short: as §3

Aspergillus fumigatus [12] = experiment: Inhibition of Sterol methyl transferase in Aspergillus fumigatus ATCC 204305 assessed as accumulation of lanosterol at 0.5 ug/mL measured per 100 mg of mycelia by LC/MS analysis (Rvb= 0 nmol); conditions: dose 0.5 µg/ml
In short: as §2

[13] = AUC in ICR mouse at 30 mg/kg, iv measured upto 360 mins by LC/MS/MS analysis; assay type: ADME, organism-based; design: route intravenous, dose 30 mg/kg, time <=360; conditions: in vivo
In short: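 Male ICR mice, 6 weeks old. Dosed iv via tail vein at 30 mg/10 mL/kg (n = 3). The test agent was a solution in 5% DMSO, 5% Cremophor EL and 4% glucose; the reference azole was in 5% glucose. Blood (EDTA-2K plus heparin) was taken at 5, 30, 60, 180 and 360 min and spun to plasma. Proteins were precipitated with methanol before LC/MS/MS.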

Aspergillus fumigatus [14] = experiment: Inhibition of Sterol methyl transferase in Aspergillus fumigatus ATCC 204305 assessed as accumulation of lanosterol at 2 ug/mL measured per 100 mg of mycelia by LC/MS analysis (Rvb= 0 nmol); conditions: dose 2.0 µg/ml
In short: (§4)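 Cultures of A. fumigatus ATCC 204305 (1 × 10⁴ CFU/mL in YNB with 2% glucose and amino-acid mix) were grown 24 h at 35 °C, then exposed to compound for 24 h. Mycelia were saponified in 25% ethanolic KOH at 85 °C for 1 h and extracted with n-hexane. Extracts were dried, redissolved in acetone at 200 μL per 100 mg dry mycelium, and analysed on a C18 column at 40 °C with acetonitrile gradient.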

[15] = Clearance in Sprague-Dawley rat at 0.5 mg/kg, iv measured upto 1440 mins by LC/MS/MS analysis; assay type: ADME, organism-based; conditions: in vivo
Aspergillus fumigatus [16] = experiment: Inhibition of Sterol methyl transferase in Aspergillus fumigatus ATCC 204305 assessed as accumulation of ergosterol at 2 ug/mL measured per 100 mg of mycelia by LC/MS analysis (Rvb= 144 nmol); conditions: dose 2.0 µg/ml
In short: as §4

[17] = Unbound fraction in Sprague-Dawley rat at 0.5 mg/kg, iv measured upto 1440 mins by LC/MS/MS analysis; assay type: ADME, organism-based; conditions: in vivo
[18] = Volume of distribution at steady state in Sprague-Dawley rat at 0.5 mg/kg, iv measured upto 1440 mins by LC/MS/MS analysis; assay type: ADME, organism-based; conditions: in vivo, read-out: Vdss
Aspergillus fumigatus [19] = experiment: Inhibition of Sterol methyl transferase in Aspergillus fumigatus ATCC 204305 assessed as accumulation of zymosterol at 2 ug/mL measured per 100 mg of mycelia by LC/MS analysis (Rvb= 0 nmol); conditions: dose 2.0 µg/ml
In short: as §4

Aspergillus fumigatus [20] = experiment: Inhibition of Sterol methyl transferase in Aspergillus fumigatus ATCC 204305 assessed as accumulation of eburicol at 2 ug/mL measured per 100 mg of mycelia by LC/MS analysis (Rvb= 0 nmol); conditions: dose 2.0 µg/ml
In short: as §4

Row | Compound | MIC50 (Aspergillus fumigatus [1]) [µg/mL] | MIC (Aspergillus fumigatus [2]) [µg/mL] | MIC50 (Candida albicans) [µg/mL] | MIC50 (Aspergillus fumigatus [3]) [µg/mL] | remaining at 0.5 h, 0.5 µM [4] [%] | remaining at 0.5 h, 0.5 µM [5] [%] | further results
1 | CC[C@@H]([C@H](C)O)n1ncn(-c2ccc(N3CCN(c4ccc(OC[C@@H]5CO[C@@](Cn6cncn6)(c6ccc(F)cc6F)C5)cc4)CC3)cc2)c1=O [POSACONAZOLE] | 4 (≈ 5.71 µM) | 0.063 (≈ 0.0899 µM) | – | – | – | – | –
2 | c1ccc(-c2cccc(-c3csc(N=C4NCCCN4)n3)c2)cc1 | – | – | < 0.063 | 1 (≈ 2.99 µM) | – | – | –
3 | Cc1ccc(Oc2ccccc2-c2nsc(N=C3NCCCN3)n2)c(C)c1 | – | – | > 16 | > 16 | – | – | –
4 | Cc1ccc(Oc2ccccc2-c2csc(N(C)C)n2)c(C)c1 | – | – | > 16 | > 16 | – | – | –
5 | c1ccc(-n2ccc(-c3csc(N=C4NCCCN4)n3)n2)cc1 | – | – | 0.5 (≈ 1.54 µM) | > 16 | 1.6 | 38 | –
6 | CS(=O)(=O)c1cccc(-c2nc(-c3csc(N=C4NCCCN4)n3)cs2)c1 | – | 4 (≈ 9.53 µM) | – | – | 47 | 85 | MIC50 (Aspergillus fumigatus [6]): 16 µg/mL
7 | C[C@@H](c1ncncc1F)[C@](O)(Cn1cncn1)c1ccc(F)cc1F [VORICONAZOLE] | > 16 | 0.5 (≈ 1.43 µM) | – | – | – | – | Activity (Aspergillus fumigatus [7]): 99 nmol; Activity (Mus musculus [8]): inactive; Activity (Aspergillus fumigatus [9]): 0 nmol; Activity (Aspergillus fumigatus [10]): 34 nmol; Activity (Mus musculus [11]): inactive; Activity (Aspergillus fumigatus [12]): 1 nmol; AUC at 6 h [13]: 222 µg·h/mL
8 | Oc1cccc(-c2nc(-c3csc(N=C4NCCCN4)n3)cs2)c1 | – | 4 (≈ 11.2 µM) | – | – | 35 | 77 | –
9 | Cc1ccc(Oc2ccccc2-c2csc(N=C3NCCCCN3)n2)c(C)c1 | – | – | 1 (≈ 2.55 µM) | > 16 | – | – | –
10 | CS(=O)(=O)c1ccc(-c2nc(-c3csc(N=C4NCCCN4)n3)cs2)cc1 | 2 (≈ 4.77 µM) | 2 (≈ 4.77 µM) | – | – | 53 | 87 | Activity (Aspergillus fumigatus [14]): 40 nmol; clearance [15]: 12.3 mL/min/kg; Activity (Mus musculus [8]): Active; Activity (Aspergillus fumigatus [16]): 102 nmol; MIC50 (Aspergillus fumigatus [6]): 4 µg/mL; fraction unbound at 24 h [17]: 0.067; Vd [18]: 4.21 L/kg; log(activity) (Mus musculus [11]): 4; Activity (Aspergillus fumigatus [19]): 0 nmol; Activity (Aspergillus fumigatus [20]): 1 nmol; AUC at 6 h [13]: 48.2 µg·h/mL
11 | Cc1ccc(Oc2ccccc2-c2csc(Nc3ncccn3)n2)c(C)c1 | – | – | > 16 | > 16 | – | – | –
12 | CCC(C)n1ncn(-c2ccc(N3CCN(c4ccc(OCC5COC(Cn6cncn6)(c6ccc(Cl)cc6Cl)O5)cc4)CC3)cc2)c1=O (stereo not given) [ITRACONAZOLE] | > 16 | 0.25 (≈ 0.354 µM) | – | – | – | – | –
13 | Oc1ccccc1-c1nc(-c2csc(N=C3NCCCN3)n2)cs1 | – | 0.5 (≈ 1.4 µM) | – | – | 38 | 30 | MIC50 (Aspergillus fumigatus [6]): 8 µg/mL
14 | Cc1ccc(Oc2ccccc2-c2csc(N=C3NCCCN3)n2)c(C)c1 [ABAFUNGIN] | 2 (≈ 5.28 µM) | – | < 0.063 | 2 (≈ 5.28 µM) | 0.2 | 64 | clearance [15]: 51.4 mL/min/kg; Activity (Mus musculus [8]): inactive; fraction unbound at 24 h [17]: < 0.001; Vd [18]: 4.92 L/kg; Activity (Mus musculus [11]): inactive
15 | C[C@@H](c1nc(-c2ccc(C#N)cc2)cs1)[C@](O)(Cn1cncn1)c1cc(F)ccc1F [ISAVUCONAZOLE] | > 16 | 0.25 (≈ 0.571 µM) | – | – | – | – | –
